# Assays:
# Plasmodium falciparum [1] = test: Antiparasitic activity against Plasmodium falciparum Dd2 assessed as growth inhibition after 72 hrs by DAPI staining-based confocal image analysis; format: functional, organism-based; details: Dd2, 72 h
# How it was run: (§1)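 Sorbitol-synchronised ring-stage parasites in human O+ erythrocytes at 2% parasitaemia, 0.3% haematocrit, incubated 72 h at 37 °C (5% CO2) with three-step log serial dilutions from 20 μM top, 0.4% DMSO final. Staining with DAPI/saponin/Triton X/EDTA in PBS, confocal imaging, parasite count.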
# Plasmodium falciparum [2] = test: Antiparasitic activity against Plasmodium falciparum 3D7 assessed as growth inhibition after 72 hrs by DAPI staining-based confocal image analysis; format: functional, organism-based; details: 3D7, 72 h; how it was run: as §1
# Plasmodium falciparum [3] = test: Antiparasitic activity against chloroquine/quinine/pyrimethamine/sulfadoxine/NITD609-resistant Plasmodium falciparum Dd2 clone 2 assessed as growth inhibition after 72 hrs by DAPI staining-based confocal image analysis; format: functional, organism-based; details: Dd2, 72 h; how it was run: as §1
# [4] = Inhibition of recombinant Plasmodium falciparum M1 aminopeptidase using H-Leu-NHMec as substrate preincubated for 10 mins followed by addition of substrate by spectrofluorimetric analysis
# How it was run: (§2)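 E. coli-expressed enzymes, purified by Ni-NTA and size exclusion. Preincubation 10 min at 37°C with inhibitor: M1 in 100 mM Tris pH 8.0; M17 in 50 mM Tris pH 8.0, 2 mM CoCl2. Substrate H-Leu-NHMec kept below Km. Fluorescence ex 355/em 460 nm followed to steady-state velocity. Inhibitor range 500pM–500 μM. Ki from Dixon plots (1/V vs [I]).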
# HEK293 = test: Cytotoxicity against HEK293 cells assessed as cell viability after 72 hrs by resazurin assay; format: cell-based; details: human, hek293, 72 h
# How it was run: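 HEK293 cells in DMEM with 10% FCS, seeded at 2000 cells/well and left to adhere overnight. Compound dose response with top final 40 μM, 0.4% DMSO. Exposure 72 h at 37 °C, 5% CO2. Medium then replaced by 44 μM resazurin in serum-free DMEM for 4-6 h. Fluorescence read at ex/em 530/595 nm.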
# [5] = Inhibition of recombinant Plasmodium falciparum M17 aminopeptidase using H-Leu-NHMec as substrate preincubated for 10 mins followed by addition of substrate by spectrofluorimetric analysis; how it was run: as §2
smiles,measurement,setting,value
CC(C)(C)C(=O)NC(C(=O)NO)c1ccc(-c2ccccc2F)cc1 (centres undefined),IC50,Plasmodium falciparum [1],207 nM
same,IC50,Plasmodium falciparum [2],131 nM
same,IC50,Plasmodium falciparum [3],210 nM
same,Ki,[4],1600 nM
same,Activity,HEK293,Non-toxic
same,Ki,[5],12 nM
CC(C)(C)OC(=O)NC(C(=O)NO)c1ccc(-c2ccccc2)cc1 (centres undefined),Ki,[4],37000 nM
same,Ki,[5],55 nM
C[C@H]1[C@H](OC(=O)CCC(=O)O)O[C@@H]2O[C@@]3(C)CC[C@H]4[C@H](C)CC[C@@H]1[C@@]24OO3 [ARTESUNATE],IC50,Plasmodium falciparum [1],1.3 nM
same,IC50,Plasmodium falciparum [3],0.9 nM
Cn1cc(-c2ccc(C(NC(=O)C(C)(C)C)C(=O)NO)cc2)cn1 (centres undefined),Ki,[4],11000 nM
same,Ki,[5],7.2 nM
CC(C)(C)C(=O)NC(C(=O)NO)c1ccc(-c2ccsc2)cc1 (centres undefined),IC50,Plasmodium falciparum [1],110 nM
same,IC50,Plasmodium falciparum [2],103 nM
same,IC50,Plasmodium falciparum [3],100 nM
same,Ki,[4],640 nM
same,Activity,HEK293,Non-toxic
same,Ki,[5],9.1 nM
CC(C)(C)C(=O)NC(C(=O)NO)c1ccc(-c2ccc(F)cc2F)cc1 (centres undefined),IC50,Plasmodium falciparum [1],164 nM
same,IC50,Plasmodium falciparum [2],109 nM
same,IC50,Plasmodium falciparum [3],216 nM
same,Ki,[4],2500 nM
same,Activity,HEK293,Non-toxic
same,Ki,[5],5.2 nM
CC(C)(C)C(=O)NC(C(=O)NO)c1ccc(Br)cc1 (centres undefined),IC50,Plasmodium falciparum [1],194 nM
same,IC50,Plasmodium falciparum [2],169 nM
same,IC50,Plasmodium falciparum [3],163 nM
same,Ki,[4],65 nM
same,Activity,HEK293,Non-toxic
same,Ki,[5],41 nM
CC(C)(C)C(=O)NC(C(=O)NO)c1ccc(-c2c(F)c(F)c(F)c(F)c2F)cc1 (centres undefined),IC50,Plasmodium falciparum [1],461 nM
same,IC50,Plasmodium falciparum [2],130 nM
same,IC50,Plasmodium falciparum [3],408 nM
same,Ki,[4],1800 nM
same,Activity,HEK293,Non-toxic
same,Ki,[5],8.4 nM
CC(C)(C)OC(=O)NC(C(=O)NO)c1ccc(-c2ccccc2F)cc1 (centres undefined),IC50,Plasmodium falciparum [2],633 nM
same,Ki,[4],950 nM
same,Activity,HEK293,Non-toxic
same,Ki,[5],41 nM
CC(C)(C)OC(=O)NC(C(=O)NO)c1ccc(-c2ccc(C(F)(F)F)cc2)cc1 (centres undefined),Ki,[4],> 500000 nM
same,Ki,[5],470 nM
CC(C)(C)OC(=O)NC(Cc1ccc(F)cc1)C(=O)NO (centres undefined),Ki,[4],18000 nM
same,Ki,[5],2800 nM
CC(C)(C)OC(=O)NC(C(=O)NO)c1ccc(-c2ccsc2)cc1 (centres undefined),Ki,[4],20000 nM
same,Ki,[5],64 nM
CC(C)(C)C(=O)NC(C(=O)NO)c1ccc(-c2c(F)cccc2F)cc1 (centres undefined),IC50,Plasmodium falciparum [1],251 nM
same,IC50,Plasmodium falciparum [2],142 nM
same,IC50,Plasmodium falciparum [3],246 nM
same,Ki,[4],4800 nM
same,Activity,HEK293,Non-toxic
same,Ki,[5],13 nM
CC(C)(C)OC(=O)NC(C(=O)NO)c1ccc(-c2ccc(/C(N)=N/O)cc2)cc1 (centres undefined),IC50,Plasmodium falciparum [2],334 nM
same,Ki,[4],400 nM
same,Activity,HEK293,Non-toxic
same,Ki,[5],18 nM
CC(C)(C)OC(=O)NC(C(=O)NO)c1ccc(-c2ccccc2C(F)(F)F)cc1 (centres undefined),Ki,[4],750 nM
same,Ki,[5],120 nM
CC(C)(C)C(=O)NC(Cc1ccc(-c2ccccc2)cc1)C(=O)NO (centres undefined),Ki,[4],27000 nM
same,Ki,[5],650 nM
CC(C)(C)C(=O)NC(C(=O)NO)c1ccc(-c2c(F)cc(F)cc2F)cc1 (centres undefined),IC50,Plasmodium falciparum [1],267 nM
same,IC50,Plasmodium falciparum [2],125 nM
same,IC50,Plasmodium falciparum [3],450 nM
same,Ki,[4],5900 nM
same,Activity,HEK293,Non-toxic
same,Ki,[5],2.5 nM
CC(C)(C)OC(=O)NC(C(=O)NO)c1ccc(-c2cccc(C(F)(F)F)c2)cc1 (centres undefined),Ki,[4],2900 nM
same,Ki,[5],140 nM
Cn1cc(-c2ccc(C(NC(=O)OC(C)(C)C)C(=O)NO)cc2)cn1 (centres undefined),IC50,Plasmodium falciparum [2],978 nM
same,Ki,[4],1900 nM
same,Activity,HEK293,Non-toxic
same,Ki,[5],56 nM
CC(C)(C)C(=O)NC(Cc1ccc(I)cc1)C(=O)NO (centres undefined),Ki,[4],15000 nM
same,Ki,[5],16 nM
CC(C)(C)OC(=O)NC(C(=O)NO)c1ccc(-c2ccncc2)cc1 (centres undefined),Ki,[4],910 nM
same,Ki,[5],540 nM
CC(C)(C)OC(=O)NC(C(=O)NO)c1ccc(-c2cccc(/C(N)=N\O)c2)cc1 (centres undefined),IC50,Plasmodium falciparum [2],679 nM
same,Ki,[4],1100 nM
same,Activity,HEK293,Non-toxic
same,Ki,[5],140 nM
CC(C)(C)OC(=O)NC(Cc1ccc(-c2ccccc2)cc1)C(=O)NO (centres undefined),Ki,[4],> 500000 nM
same,Ki,[5],5200 nM
CC(C)(C)OC(=O)NC(C(=O)NO)c1ccc(Br)cc1 (centres undefined),IC50,Plasmodium falciparum [2],293 nM
same,Ki,[4],27 nM
same,Activity,HEK293,Non-toxic
same,Ki,[5],80 nM
CC(C)(C)OC(=O)NC(C(=O)NO)c1ccc(-c2cc(F)c(F)c(F)c2)cc1 (centres undefined),Ki,[4],19000 nM
same,Ki,[5],200 nM
CC(C)(C)C(=O)NC(C(=O)NO)c1ccc(-c2ccccc2)cc1 (centres undefined),IC50,Plasmodium falciparum [1],190 nM
same,IC50,Plasmodium falciparum [2],96 nM
same,IC50,Plasmodium falciparum [3],219 nM
same,Ki,[4],1600 nM
same,Activity,HEK293,Non-toxic
same,Ki,[5],7 nM
CC(C)(C)C(=O)NC(C(=O)NO)c1ccc(-c2ccc(F)cc2)cc1 (centres undefined),IC50,Plasmodium falciparum [1],225 nM
same,IC50,Plasmodium falciparum [2],126 nM
same,IC50,Plasmodium falciparum [3],193 nM
same,Ki,[4],6500 nM
same,Activity,HEK293,Non-toxic
same,Ki,[5],33 nM
CC(C)(C)C(=O)NC(Cc1ccc(F)cc1)C(=O)NO (centres undefined),Ki,[4],63000 nM
same,Ki,[5],37 nM
CC(C)(C)C(=O)NC(C(=O)NO)c1ccc(-c2cccc(F)c2)cc1 (centres undefined),IC50,Plasmodium falciparum [1],226 nM
same,IC50,Plasmodium falciparum [2],162 nM
same,IC50,Plasmodium falciparum [3],316 nM
same,Ki,[4],550 nM
same,Activity,HEK293,Non-toxic
same,Ki,[5],6.2 nM
CC(C)(C)OC(=O)NC(C(=O)NO)c1ccc(-c2cccc(F)c2)cc1 (centres undefined),Ki,[4],950 nM
same,Ki,[5],130 nM
CC(C)(C)OC(=O)NC(C(=O)NO)c1ccc(-c2ccc(F)cc2)cc1 (centres undefined),Ki,[4],100000 nM
same,Ki,[5],74 nM
CC(C)(C)C(=O)NC(C(=O)NO)c1ccc(-c2cc(F)cc(F)c2)cc1 (centres undefined),IC50,Plasmodium falciparum [1],239 nM
same,IC50,Plasmodium falciparum [2],144 nM
same,IC50,Plasmodium falciparum [3],232 nM
same,Ki,[4],580 nM
same,Activity,HEK293,Non-toxic
same,Ki,[5],92 nM
CC(C)(C)C(=O)NC(C(=O)NO)c1ccc(-c2ccc(F)c(F)c2)cc1 (centres undefined),IC50,Plasmodium falciparum [1],170 nM
same,IC50,Plasmodium falciparum [2],139 nM
same,IC50,Plasmodium falciparum [3],195 nM
same,Ki,[4],1400 nM
same,Activity,HEK293,Non-toxic
same,Ki,[5],6.4 nM
CC(C)(C)C(=O)NC(Cc1ccc(Br)cc1)C(=O)NO (centres undefined),Ki,[4],87000 nM
same,Ki,[5],420 nM
CC(C)(C)OC(=O)NC(Cc1ccc(Br)cc1)C(=O)NO (centres undefined),Ki,[4],39000 nM
same,Ki,[5],7700 nM
CC(C)(C)OC(=O)NC(C(=O)NO)c1ccc(F)cc1 (centres undefined),Ki,[4],5300 nM
same,Ki,[5],1700 nM
CC(C)(C)C(=O)NC(C(=O)NO)c1ccc(F)cc1 (centres undefined),IC50,Plasmodium falciparum [1],2010 nM
same,IC50,Plasmodium falciparum [2],1530 nM
same,IC50,Plasmodium falciparum [3],2090 nM
same,Ki,[4],4000 nM
same,Activity,HEK293,Non-toxic
same,Ki,[5],29 nM
Cn1cc(-c2ccc(CC(NC(=O)OC(C)(C)C)C(=O)NO)cc2)cn1 (centres undefined),Ki,[4],120000 nM
same,Ki,[5],14000 nM
CC(C)(C)OC(=O)NC(Cc1ccc(I)cc1)C(=O)NO (centres undefined),Ki,[4],4300 nM
same,Ki,[5],21000 nM
CC(C)(C)OC(=O)NC(C(=O)NO)c1ccc(-c2cccnc2)cc1 (centres undefined),Ki,[4],1100 nM
same,Ki,[5],220 nM
Cn1cc(-c2ccc(CC(NC(=O)C(C)(C)C)C(=O)NO)cc2)cn1 (centres undefined),Ki,[4],39000 nM
same,Ki,[5],740 nM

# Source: ChEMBL document CHEMBL3763022, “Potent dual inhibitors of Plasmodium falciparum M1 and M17 aminopeptidases through optimization of S1 pocket interactions” (Eur J Med Chem, 2016)
